Measurements reported in ChEMBL document CHEMBL1629540 (J Med Chem, 2010).

Experiments:
[1] = Displacement of [3H]KA from kainate receptor in rat brain membrane; assay type: cell membranes
Method in brief: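 Rat cortical synaptosomal membranes, competition with 5 nM [3H]KA (58.0 Ci/mmol). IC50 given as the antilog of the mean log value from three individual experiments.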

Glutamate receptor 4 [2] = biological target: T1, Glutamate receptor 4 (Rattus norvegicus, UniProt P19493); experiment: Displacement of [3H[AMPA from rat recombinant GluA4o expressed in […] cells; assay type: cell-based
T1 sequence (P19493 whole entry): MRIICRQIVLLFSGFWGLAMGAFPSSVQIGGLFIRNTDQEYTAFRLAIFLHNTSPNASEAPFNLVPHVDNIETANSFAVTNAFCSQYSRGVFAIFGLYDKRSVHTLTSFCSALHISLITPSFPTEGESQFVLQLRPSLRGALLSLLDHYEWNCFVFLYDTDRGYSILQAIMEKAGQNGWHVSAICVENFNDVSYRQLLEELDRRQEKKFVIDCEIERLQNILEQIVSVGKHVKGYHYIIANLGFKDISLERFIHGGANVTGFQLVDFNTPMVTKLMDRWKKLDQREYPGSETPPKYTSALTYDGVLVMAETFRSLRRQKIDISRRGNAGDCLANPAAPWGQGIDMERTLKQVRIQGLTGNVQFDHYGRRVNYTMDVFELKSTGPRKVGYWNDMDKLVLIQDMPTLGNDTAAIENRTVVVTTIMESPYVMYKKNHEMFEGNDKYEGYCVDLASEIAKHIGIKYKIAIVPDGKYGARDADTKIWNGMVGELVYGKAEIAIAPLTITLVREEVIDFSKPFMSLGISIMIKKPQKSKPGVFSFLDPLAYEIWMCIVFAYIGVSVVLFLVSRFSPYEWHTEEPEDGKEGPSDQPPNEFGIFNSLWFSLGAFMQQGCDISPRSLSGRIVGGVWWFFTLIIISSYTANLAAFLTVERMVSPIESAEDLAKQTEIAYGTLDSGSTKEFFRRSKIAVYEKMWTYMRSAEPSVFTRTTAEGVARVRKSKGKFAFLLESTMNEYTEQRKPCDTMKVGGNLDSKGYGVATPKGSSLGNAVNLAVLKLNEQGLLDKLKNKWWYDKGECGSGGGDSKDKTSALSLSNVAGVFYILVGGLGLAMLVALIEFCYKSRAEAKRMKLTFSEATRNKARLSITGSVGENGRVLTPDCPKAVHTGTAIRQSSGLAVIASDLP
Method in brief: (§1)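 Competition binding to membranes from Sf9 cells infected with recombinant baculovirus encoding rat flop GluA subunits. Radioligand 2-5 nM (RS)-[3H]AMPA, 12-16 ligand concentrations. At least three experiments, each in triplicate, reported as Ki mean ± SEM.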

Glutamate receptor 3 [3] = biological target: T2, Glutamate receptor 3 (Rattus norvegicus, UniProt P19492); experiment: Displacement of [3H[AMPA from rat recombinant GluA3o expressed in […] cells; assay type: cell-based; method in brief: as §1
[4] = biological target: Glutamate receptor ionotropic, kainate 1 (Rattus norvegicus, UniProt P22756); experiment: Displacement of [3H[SYM2081 from rat recombinant GluK1(Q)1b expressed in […] cells; assay type: cell-based
Chain of Glutamate receptor ionotropic, kainate 1 (P22756 whole entry): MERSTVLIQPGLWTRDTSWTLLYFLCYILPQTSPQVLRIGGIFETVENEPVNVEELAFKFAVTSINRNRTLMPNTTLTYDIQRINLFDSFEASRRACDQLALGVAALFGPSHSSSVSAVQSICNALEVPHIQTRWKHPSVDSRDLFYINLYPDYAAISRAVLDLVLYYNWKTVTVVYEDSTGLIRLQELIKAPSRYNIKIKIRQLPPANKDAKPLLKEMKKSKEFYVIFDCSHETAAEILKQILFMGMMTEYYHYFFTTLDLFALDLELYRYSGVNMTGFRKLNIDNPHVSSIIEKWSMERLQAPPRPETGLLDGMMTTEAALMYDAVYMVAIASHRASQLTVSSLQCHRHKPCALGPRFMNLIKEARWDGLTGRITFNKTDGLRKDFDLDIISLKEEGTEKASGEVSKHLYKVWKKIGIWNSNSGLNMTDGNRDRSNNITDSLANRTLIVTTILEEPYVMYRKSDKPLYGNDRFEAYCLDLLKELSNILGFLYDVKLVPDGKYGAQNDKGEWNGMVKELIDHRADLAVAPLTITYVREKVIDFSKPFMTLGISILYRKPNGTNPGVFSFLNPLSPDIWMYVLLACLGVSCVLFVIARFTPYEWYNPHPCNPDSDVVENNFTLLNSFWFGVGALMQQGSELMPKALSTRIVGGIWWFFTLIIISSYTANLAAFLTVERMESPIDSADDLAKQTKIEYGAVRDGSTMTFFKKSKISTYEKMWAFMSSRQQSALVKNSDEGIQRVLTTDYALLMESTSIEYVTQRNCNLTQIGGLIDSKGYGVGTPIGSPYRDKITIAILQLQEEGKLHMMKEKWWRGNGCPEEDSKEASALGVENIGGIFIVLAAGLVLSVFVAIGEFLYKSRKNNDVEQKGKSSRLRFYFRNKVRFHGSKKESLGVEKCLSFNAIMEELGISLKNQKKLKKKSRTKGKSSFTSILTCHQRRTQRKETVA

Glutamate receptor 2 [5] = biological target: T3, Glutamate receptor 2 (Rattus norvegicus, UniProt P19491); experiment: Agonist activity at rat recombinant GluA2(Q)i expressed in Xenopus laevis oocytes by two-electrode voltage clamp assay; assay type: functional, cell-based, Oocyte
T3 sequence (P19491 whole entry): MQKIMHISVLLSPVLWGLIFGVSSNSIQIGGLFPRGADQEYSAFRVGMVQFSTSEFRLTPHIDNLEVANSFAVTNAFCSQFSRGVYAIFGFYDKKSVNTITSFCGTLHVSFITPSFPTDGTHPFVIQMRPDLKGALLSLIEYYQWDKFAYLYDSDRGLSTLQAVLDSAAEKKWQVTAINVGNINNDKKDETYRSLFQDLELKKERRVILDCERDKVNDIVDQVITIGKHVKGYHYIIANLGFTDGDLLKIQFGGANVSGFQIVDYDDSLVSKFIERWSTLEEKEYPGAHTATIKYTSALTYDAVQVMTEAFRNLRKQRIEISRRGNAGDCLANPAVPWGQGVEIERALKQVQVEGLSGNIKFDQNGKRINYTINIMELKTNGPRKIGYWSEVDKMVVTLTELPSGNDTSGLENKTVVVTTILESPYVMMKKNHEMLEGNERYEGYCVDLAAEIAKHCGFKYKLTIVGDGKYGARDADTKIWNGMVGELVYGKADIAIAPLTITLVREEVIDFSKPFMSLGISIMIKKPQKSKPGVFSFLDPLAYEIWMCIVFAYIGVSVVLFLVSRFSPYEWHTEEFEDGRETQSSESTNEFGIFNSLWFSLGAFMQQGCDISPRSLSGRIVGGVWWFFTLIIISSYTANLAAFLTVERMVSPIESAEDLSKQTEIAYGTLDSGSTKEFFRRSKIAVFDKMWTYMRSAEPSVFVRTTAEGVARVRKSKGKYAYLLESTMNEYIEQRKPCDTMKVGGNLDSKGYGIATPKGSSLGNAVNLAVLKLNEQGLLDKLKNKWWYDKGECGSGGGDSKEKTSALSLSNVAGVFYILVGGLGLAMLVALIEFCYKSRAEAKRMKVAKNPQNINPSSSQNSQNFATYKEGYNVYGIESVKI
Method in brief: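 Homomeric rat GluA2(Q) flip receptors expressed in Xenopus laevis oocytes and recorded by two-electrode voltage clamp. Agonist-evoked currents were normalised to the maximum response in each oocyte. EC50 was obtained by fitting the concentration-response data to a logistic equation giving Imax and the Hill coefficient.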

[6] = biological target: Glutamate receptor ionotropic, kainate 2 (Rattus norvegicus, UniProt P42260); experiment: Displacement of [3H[SYM2081 from rat recombinant GluK2(VCR)a expressed in […] cells; assay type: cell-based
Chain of Glutamate receptor ionotropic, kainate 2 (P42260 whole entry): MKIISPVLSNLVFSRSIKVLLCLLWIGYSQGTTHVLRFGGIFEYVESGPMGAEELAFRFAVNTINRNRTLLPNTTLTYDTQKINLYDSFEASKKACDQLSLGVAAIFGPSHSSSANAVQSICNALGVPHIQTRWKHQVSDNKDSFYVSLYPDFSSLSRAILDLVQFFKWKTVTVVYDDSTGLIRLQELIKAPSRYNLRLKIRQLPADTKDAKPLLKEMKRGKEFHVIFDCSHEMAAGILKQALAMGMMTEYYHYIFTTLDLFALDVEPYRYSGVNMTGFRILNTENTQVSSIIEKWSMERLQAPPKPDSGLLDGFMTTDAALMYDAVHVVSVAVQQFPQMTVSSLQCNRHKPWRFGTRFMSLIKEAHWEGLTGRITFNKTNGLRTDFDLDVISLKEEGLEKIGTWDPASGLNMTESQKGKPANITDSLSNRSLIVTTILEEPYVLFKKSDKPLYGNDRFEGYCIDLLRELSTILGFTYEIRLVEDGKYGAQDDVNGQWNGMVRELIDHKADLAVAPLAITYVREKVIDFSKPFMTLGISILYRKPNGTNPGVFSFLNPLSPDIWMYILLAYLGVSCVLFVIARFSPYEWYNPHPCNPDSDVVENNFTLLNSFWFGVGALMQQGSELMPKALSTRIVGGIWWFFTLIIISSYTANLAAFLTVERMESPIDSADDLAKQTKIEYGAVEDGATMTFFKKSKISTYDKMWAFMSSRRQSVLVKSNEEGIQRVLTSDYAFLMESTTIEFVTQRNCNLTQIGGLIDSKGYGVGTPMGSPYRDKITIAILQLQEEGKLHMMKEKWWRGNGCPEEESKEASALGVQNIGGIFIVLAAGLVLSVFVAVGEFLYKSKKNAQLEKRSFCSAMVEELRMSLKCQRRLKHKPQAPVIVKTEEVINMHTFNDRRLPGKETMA
Method in brief: (§2)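 Competition binding to membranes from Sf9 cells infected with recombinant baculovirus encoding rat GluK subunits. Radioligand 1-5 nM [3H]SYM2081 (47.9 Ci/mmol), 12-16 ligand concentrations. At least three experiments, each in triplicate, reported as Ki mean ± SEM.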

Glutamate receptor 1 [7] = biological target: T4, Glutamate receptor 1 (Rattus norvegicus, UniProt P19490); experiment: Displacement of [3H[AMPA from rat recombinant GluA1o expressed in […] cells; assay type: cell-based; method in brief: as §1
T4 sequence (P19490 whole entry): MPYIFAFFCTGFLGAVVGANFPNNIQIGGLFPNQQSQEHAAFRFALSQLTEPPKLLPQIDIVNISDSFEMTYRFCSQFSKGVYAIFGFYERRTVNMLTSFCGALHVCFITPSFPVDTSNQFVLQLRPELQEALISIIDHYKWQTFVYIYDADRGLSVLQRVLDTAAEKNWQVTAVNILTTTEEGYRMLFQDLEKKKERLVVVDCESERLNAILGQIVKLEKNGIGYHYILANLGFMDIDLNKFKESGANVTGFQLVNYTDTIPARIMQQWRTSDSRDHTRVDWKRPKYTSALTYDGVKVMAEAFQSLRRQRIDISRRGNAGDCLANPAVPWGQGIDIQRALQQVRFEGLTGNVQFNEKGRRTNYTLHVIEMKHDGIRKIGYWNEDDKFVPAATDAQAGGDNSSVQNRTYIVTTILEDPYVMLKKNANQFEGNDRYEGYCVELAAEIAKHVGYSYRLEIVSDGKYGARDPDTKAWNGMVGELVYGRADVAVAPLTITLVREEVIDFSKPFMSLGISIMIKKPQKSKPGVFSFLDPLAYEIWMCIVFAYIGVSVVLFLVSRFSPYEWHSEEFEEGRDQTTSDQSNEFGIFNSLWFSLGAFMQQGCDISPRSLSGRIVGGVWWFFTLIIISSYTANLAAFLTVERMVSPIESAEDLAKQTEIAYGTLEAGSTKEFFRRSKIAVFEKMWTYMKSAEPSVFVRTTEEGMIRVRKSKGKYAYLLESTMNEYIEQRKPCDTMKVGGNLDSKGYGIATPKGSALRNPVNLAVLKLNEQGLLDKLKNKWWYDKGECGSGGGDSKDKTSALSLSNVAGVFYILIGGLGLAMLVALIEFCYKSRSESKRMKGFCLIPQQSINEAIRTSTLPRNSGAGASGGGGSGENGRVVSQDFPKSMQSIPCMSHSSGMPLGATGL

[8] = Displacement of [3H]AMPA from AMPA receptor in rat brain membrane; assay type: cell membranes
Method in brief: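 Rat cortical synaptosomal membranes, competition with 5 nM [3H]AMPA (55.5 Ci/mmol). IC50 given as the antilog of the mean log value from three individual experiments.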

Glutamate NMDA receptor = experiment: Displacement of [3H]CGP39653 from NMDA receptor in rat brain membrane; assay type: cell membranes
Glutamate receptor 2 [9] = biological target: Glutamate receptor 2 (Homo sapiens, UniProt P42262); experiment: Displacement of [3H]AMPA from GluA2-S1S2 receptor
Chain of Glutamate receptor 2 (Homo sapiens, UniProt P42262) (P42262 whole entry): as the sequence (P19491 whole entry) above, with T191M, A291T, G764R, P852A counted along it

Glutamate receptor 1 [10] = biological target: T4, Glutamate receptor 1; experiment: Agonist activity at rat recombinant GluA1i expressed in Xenopus laevis oocytes by two-electrode voltage clamp assay; assay type: functional, cell-based, Oocyte
Method in brief: (§3)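 Rat homomeric flip-isoform GluA subunits expressed in Xenopus laevis oocytes, measured by two-electrode voltage clamp. Highest concentration tested 3 mM. Responses normalized to the maximum response in each oocyte. Three to five experiments per receptor, each in duplicate. EC50 obtained by fitting I = Imax/(1 + (10^logEC50/10^log[A])^nH), giving Imax and Hill coefficient.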

Glutamate receptor 3 [11] = biological target: T2, Glutamate receptor 3; experiment: Agonist activity at rat recombinant GluA3i expressed in Xenopus laevis oocytes by two-electrode voltage clamp assay; assay type: functional, cell-based, Oocyte; method in brief: as §3
[12] = biological target: Glutamate receptor ionotropic, kainate 3 (Rattus norvegicus, UniProt P42264); experiment: Displacement of [3H[SYM2081 from rat recombinant GluK3a expressed in […] cells; assay type: cell-based; method in brief: as §2
Glutamate receptor 4 [13] = biological target: T1, Glutamate receptor 4; experiment: Agonist activity at rat recombinant GluA4i expressed in Xenopus laevis oocytes by two-electrode voltage clamp assay; assay type: functional, cell-based, Oocyte; method in brief: as §3
Glutamate receptor 2 [14] = biological target: T3, Glutamate receptor 2; experiment: Displacement of [3H[AMPA from rat recombinant GluA2(R)o expressed in […] cells; assay type: cell-based

Structure (SMILES)	IC50 [1] [µM]	Ki (Glutamate receptor 4 [2]) [µM]	Ki (Glutamate receptor 3 [3]) [µM]	Ki [4] [µM]	EC50 (Glutamate receptor 2 [5]) [µM]	Ki [6] [µM]	Ki (Glutamate receptor 1 [7]) [µM]	IC50 [8] [µM]	Ki (Glutamate NMDA receptor) [µM]	Ki (Glutamate receptor 2 [9]) [µM]	EC50 (Glutamate receptor 1 [10]) [µM]	EC50 (Glutamate receptor 3 [11]) [µM]	Ki [12] [µM]	EC50 (Glutamate receptor 4 [13]) [µM]	Ki (Glutamate receptor 2 [14]) [µM]
O=C(O)[C@H]1Cc2c(O)noc2CN1	> 100	0.64	0.84	10.1	22.3	> 100	0.36	0.47	> 100						
O=C(O)C1NCCc2c1o[nH]c2=O (racemic)	> 100	13.5	4.52	4.48	34.6	> 100	0.18	0.37	> 100	0.108	82.8	637	29.8	> 1000	
O=C(O)C1Cc2c(O)noc2CN1 (racemic)										0.494			54		
NC(Cc1onc(O)c1Cl)C(=O)O (racemic)	> 100	11.9	27.5	6.8		> 100	0.13	0.22	18		4.7		90.5		0.37
Cc1onc(O)c1C[C@H](N)C(=O)O [(S)-AMPA]						> 1000							42.7		
N[C@H](C(=O)O)c1cc(O)no1 [IBOTENIC ACID]	22	> 100	> 100	2.43		3.23	> 100	> 100					1.74		> 100
